Square brackets hold non-standard residues; d marks the D form. Peptide text beside a SMILES is read from it. pGlu = O=C1CC[C@@H](C(=O)O)N1
Legend:
[1] = target: T1, Gonadotropin-releasing hormone receptor (Rattus norvegicus) (UniProt P30969); experiment: Antagonist activity at LH-RH receptor in Sprague-Dawley rat pituitary gland assessed as change in LH-RH-induced luteinizing hormone release at 10 ug/ml preincubated for 2 hrs followed by LH-RH addition at 5th and 6th hr 5 mins post drug addition and measured every hour for 4 hrs by RIA
T1 sequence (whole entry): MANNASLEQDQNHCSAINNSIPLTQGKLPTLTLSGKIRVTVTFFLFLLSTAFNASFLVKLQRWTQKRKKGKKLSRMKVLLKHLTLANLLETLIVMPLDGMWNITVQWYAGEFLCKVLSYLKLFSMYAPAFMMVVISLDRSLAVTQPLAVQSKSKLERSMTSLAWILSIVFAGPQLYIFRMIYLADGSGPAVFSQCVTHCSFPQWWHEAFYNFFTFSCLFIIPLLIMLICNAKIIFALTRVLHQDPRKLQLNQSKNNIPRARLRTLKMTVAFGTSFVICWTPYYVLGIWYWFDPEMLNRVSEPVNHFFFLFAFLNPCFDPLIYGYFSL
In short: (§1)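 Two pituitaries from 20-day-old female rats were incubated in 1 mL lactated Ringer's at 37 °C with shaking for 6 h, with medium replaced hourly. Analogue was added in hours 3–6. LH-RH at 0.3 ng/mL was added in hours 5–6, 5 min after the analogue. LH and FSH were measured by RIA against the LER-1240-2 or FSH standard and reported as Δ ng/mL ± SEM with p values.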

[2] = target: T1, Gonadotropin-releasing hormone receptor (Rattus norvegicus); experiment: Antagonist activity at LH-RH receptor in Sprague-Dawley rat pituitary gland assessed as change in LH-RH-induced luteinizing hormone release at 100 ug/ml preincubated for 2 hrs followed by LH-RH addition at 5th and 6th hr 5 mins post drug addition and measured every hour for 4 hrs by RIA; in short: as §1
[3] = target: T1, Gonadotropin-releasing hormone receptor (Rattus norvegicus); experiment: Agonist activity at LH-RH receptor in Sprague-Dawley rat pituitary gland assessed as change in luteinizing hormone release at 100 ug/ml incubated for 4 hrs measured every hour for 4 hrs by RIA
In short: (§2)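 Two pituitaries from 20-day-old female rats per beaker, in 1 mL lactated Ringer's at 37 °C with shaking, 6 h total. Medium was replaced hourly. After two preincubation hours the analogue was present alone in hours 3–6 (peptide in µg/mL of medium). LH and FSH were measured by RIA as ng of LH-LER-1240-2 or FSH standard, given as Δ ± SEM with p values.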

[4] = target: T1, Gonadotropin-releasing hormone receptor (Rattus norvegicus); experiment: Antagonist activity at LH-RH receptor in Sprague-Dawley rat pituitary gland assessed as change in LH-RH-induced follicle-stimulating hormone release at 10 ug/ml preincubated for 2 hrs followed by LH-RH addition at 5th and 6th hr 5 mins post drug addition and measured every hour for 4 hrs by RIA; in short: as §1
[5] = target: T1, Gonadotropin-releasing hormone receptor (Rattus norvegicus); experiment: Agonist activity at LH-RH receptor in Sprague-Dawley rat pituitary gland assessed as change in follicle-stimulating hormone release at 100 ug/ml incubated for 4 hrs measured every hour for 4 hrs by RIA; in short: as §2
[6] = target: T1, Gonadotropin-releasing hormone receptor (Rattus norvegicus); experiment: Antagonist activity at LH-RH receptor in Sprague-Dawley rat pituitary gland assessed as change in LH-RH-induced luteinizing hormone release at 1 ug/ml preincubated for 2 hrs followed by LH-RH addition at 5th and 6th hr 5 mins post drug addition and measured every hour for 4 hrs by RIA; in short: as §1
[7] = target: T1, Gonadotropin-releasing hormone receptor (Rattus norvegicus); experiment: Antagonist activity at LH-RH receptor in Sprague-Dawley rat pituitary gland assessed as change in LH-RH-induced follicle-stimulating hormone release at 100 ug/ml preincubated for 2 hrs followed by LH-RH addition at 5th and 6th hr 5 mins post drug addition and measured every hour for 4 hrs by RIA; in short: as §1
[8] = target: T1, Gonadotropin-releasing hormone receptor (Rattus norvegicus); experiment: Antagonist activity at LH-RH receptor in Sprague-Dawley rat pituitary gland assessed as change in LH-RH-induced follicle-stimulating hormone release at 1 ug/ml preincubated for 2 hrs followed by LH-RH addition at 5th and 6th hr 5 mins post drug addition and measured every hour for 4 hrs by RIA; in short: as §1

| Structure (SMILES) | Activity [1] [ng/mL] | Activity [2] [ng/mL] | Activity [3] [ng/mL] | Activity [4] [ng/mL] | Activity [5] [ng/mL] | Activity [6] [ng/mL] | Activity [7] [ng/mL] | Activity [8] [ng/mL] |
| --- | --- | --- | --- | --- | --- | --- | --- | --- |
| CC(C)C[C@H](NC(=O)[C@@H]1CCC(=O)N1)C(=O)N[C@@H](C)C(=O)N[C@@H](CO)C(=O)N[C@@H](Cc1ccc(O)cc1)C(=O)N[C@H](C)C(=O)N[C@@H](CC(C)C)C(=O)N[C@@H](CCCNC(=N)N)C(=O)N1CCC[C@H]1C(=O)NCC(N)=O | 149 | 115 | 13 | 8150 | -351 | 230 | 5850 | 7020 |
| CCNC(=O)[C@@H]1CCCN1C(=O)[C@H](CCCNC(=N)N)NC(=O)[C@H](CC(C)C)NC(=O)[C@@H](C)NC(=O)[C@H](Cc1ccc(O)cc1)NC(=O)[C@H](CO)NC(=O)[C@H](C)NC(=O)[C@H](CC)NC(=O)[C@@H]1CCC(=O)N1 | 56 | 62 | -3 | 2970 | 184 | 157 | 1780 | 2610 |
| CCNC(=O)[C@@H]1CCCN1C(=O)[C@H](CCCNC(=N)N)NC(=O)[C@H](CC(C)C)NC(=O)[C@@H](C)NC(=O)[C@H](Cc1ccc(O)cc1)NC(=O)[C@H](CO)NC(=O)[C@H](C)NC(=O)[C@@H](NC(=O)[C@@H]1CCC(=O)N1)[C@@H](C)CC | – | 49 | 42 | – | 1020 | – | 1910 | – |

Next, values leading:

| Activity [1] [ng/mL] | Activity [2] [ng/mL] | Activity [3] [ng/mL] | Activity [4] [ng/mL] | Activity [5] [ng/mL] | Activity [6] [ng/mL] | Activity [7] [ng/mL] | Activity [8] [ng/mL] | Structure (SMILES) |
| --- | --- | --- | --- | --- | --- | --- | --- | --- |
| 88 | 90 | -7 | 6540 | -367 | – | – | – | CC(C)C[C@H](NC(=O)CNC(=O)[C@H](Cc1ccc(O)cc1)NC(=O)[C@H](CO)NC(=O)[C@H](CO)NC(=O)[C@H](CC(C)C)NC(=O)[C@@H]1CCC(=O)N1)C(=O)N[C@@H](CCCNC(=N)N)C(=O)N1CCC[C@H]1C(=O)NCC(N)=O ([pGlu]LSSYGLRPG-NH2) |
| – | 185 | 18 | – | -1270 | – | 2300 | – | CC(C)C[C@H](NC(=O)CNC(=O)[C@H](Cc1ccc(O)cc1)NC(=O)[C@H](CO)NC(=O)[C@H](CC(N)=O)NC(=O)[C@H](CC(C)C)NC(=O)[C@@H]1CCC(=O)N1)C(=O)N[C@@H](CCCNC(=N)N)C(=O)N1CCC[C@H]1C(=O)NCC(N)=O ([pGlu]LNSYGLRPG-NH2) |
| 180 | 180 | 14 | 3080 | 699 | – | 3230 | – | CC(C)C[C@H](NC(=O)CNC(=O)[C@H](Cc1ccc(O)cc1)NC(=O)[C@H](CO)NC(=O)[C@H](CC(C)C)NC(=O)[C@@H](NC(=O)[C@@H]1CCC(=O)N1)[C@@H](C)O)C(=O)N[C@@H](CCCNC(=N)N)C(=O)N1CCC[C@H]1C(=O)NCC(N)=O ([pGlu]TLSYGLRPG-NH2) |

— ChEMBL document CHEMBL3272172, “Inhibition of the activity of the luteinizing hormone-releasing hormone (LH-RH) by analogues with variations at positions 2, 3, and 6 and the carboxyl terminus” (J Med Chem, 1977)
